From ChEMBL document CHEMBL1142431, “Benzodioxoles: novel cannabinoid-1 receptor inverse agonists for the treatment of obesity” (J Med Chem, 2008)
Calls of active or inactive are those of the source. No cut-off for these calls is given here.

Key:
Cannabinoid receptor 1 [1] = biological target: T1, Cannabinoid receptor 1 (Homo sapiens, UniProt P21554); assay: Activity at human CB1R expressed in HEK293 cells assessed as intracellular cAMP level; format: functional, cell-based
[2] = Clearance in human liver microsomes; format: ADME, Microsome; settings: liver microsomes
Procedure, shortened: (§1)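 Test compound at 2 µM incubated with liver microsomes (0.5 mg protein/mL) in 50 mM potassium phosphate pH 7.4 at 37 °C. Reaction started with an NADPH-generating system (glucose-6-phosphate 3.2 mM, NADP 2.6 mM, MgCl2 6.5 mM). Six samples over 30 min, quenched in methanol with internal standard, then LC-MS/MS for substrate depletion. CLint taken from the first-order decay, normalized to protein.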

[3] = Clearance in rat liver microsomes; format: ADME, Microsome; settings: liver microsomes; procedure, shortened: as §1
Cannabinoid receptor 1 [4] = biological target: T1, Cannabinoid receptor 1; assay: biochemical; format: cell-based, HEK293
Mus musculus [5] = assay: Reversal of CP-55940-induced hypothermia in NMRI mouse assessed as rectal temperature at 30 mg/kg, ip; format: functional
Procedure, shortened: (§2)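 Mice housed eight per group, eight per dose, habituated at least 2 h. Test compound in 0.3% Tween 80 (10 mL/kg) given 90 min before CP 55940 (0.3 mg/kg iv, same vehicle). Body temperature read 20 min before compound, just before CP 55940, and 20 min after it.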

Mus musculus [6] = assay: Reversal of CP-55940-induced hypothermia in NMRI mouse assessed as rectal temperature at 30 mg/kg, po; format: functional, organism-based; parameters: dose 30 mg/kg; procedure, shortened: as §2
Mus musculus [7] = assay: Reversal of CP-55940-induced hypothermia in po dosed NMRI mouse assessed as rectal temperature; format: functional; settings: read-out: ID50 (the source's name); procedure, shortened: as §2
Rattus norvegicus = assay: Reduction in body fat in po dosed diet-induced obesity Sprague-Dawley rat model; format: functional, organism-based
Procedure, shortened: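 Sprague-Dawley rats fed HFD from 3 weeks of age for 10 weeks; high responders (body weight exceeding chow controls by >2 SD) grouped n = 9. After 3 days gavage adaptation, daily oral dosing at 5:00 p.m. for 2 weeks in 7.5% gelatine/0.62% NaCl in water, 2 mL/kg. Fat and lean mass by MRI before and at end of treatment.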

Cannabinoid receptor 2 = Cannabinoid receptor 2 (Homo sapiens, UniProt P34972); assay: Binding affinity to human CB2R
Sequence of Cannabinoid receptor 2 (P34972 whole entry): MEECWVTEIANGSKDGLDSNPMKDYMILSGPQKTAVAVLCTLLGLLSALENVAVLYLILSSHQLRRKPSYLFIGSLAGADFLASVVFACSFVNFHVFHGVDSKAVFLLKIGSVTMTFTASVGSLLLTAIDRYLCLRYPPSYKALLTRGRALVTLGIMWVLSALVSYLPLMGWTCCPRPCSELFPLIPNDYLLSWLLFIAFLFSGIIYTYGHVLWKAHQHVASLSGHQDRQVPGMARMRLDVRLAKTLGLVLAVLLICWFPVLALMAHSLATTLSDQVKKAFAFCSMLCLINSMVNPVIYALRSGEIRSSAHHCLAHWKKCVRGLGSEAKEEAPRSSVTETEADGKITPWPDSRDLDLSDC

T1 sequence (P21554 whole entry): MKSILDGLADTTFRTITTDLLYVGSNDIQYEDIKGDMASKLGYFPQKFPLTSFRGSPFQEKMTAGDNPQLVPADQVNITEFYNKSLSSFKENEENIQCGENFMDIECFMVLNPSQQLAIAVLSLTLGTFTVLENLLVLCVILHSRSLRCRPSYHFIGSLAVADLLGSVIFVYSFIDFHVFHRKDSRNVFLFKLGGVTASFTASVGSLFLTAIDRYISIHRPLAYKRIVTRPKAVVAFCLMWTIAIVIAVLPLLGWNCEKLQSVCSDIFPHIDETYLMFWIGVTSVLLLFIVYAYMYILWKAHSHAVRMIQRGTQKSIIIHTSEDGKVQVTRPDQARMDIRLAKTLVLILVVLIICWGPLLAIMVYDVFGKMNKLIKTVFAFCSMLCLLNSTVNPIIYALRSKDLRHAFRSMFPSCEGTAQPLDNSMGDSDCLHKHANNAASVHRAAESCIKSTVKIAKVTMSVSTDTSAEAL

SMILES	EC50 (Cannabinoid receptor 1 [1]) [nM]	microsomal CLint [2] [µL/min/mg]	microsomal CLint [3] [µL/min/mg]	Ki (Cannabinoid receptor 1 [4]) [nM]	also measured
O=C(c1cc2c(cc1F)OC(c1ccc(F)cc1)(c1ccc(Cl)cc1Cl)O2)N1CCCCC1 (stereo unspecified)	5	31	89	4	–
O=C(c1cc2c(cc1Br)OC(c1ccccc1)(c1ccccc1)O2)N1CCOCC1	–	–	–	873	–
CCCCCn1cc(C(=O)c2ccc3ccccc3c2)c2ccc(S(C)(=O)=O)cc21	–	–	–	110	–
O=S(=O)(c1cc2c(cc1F)OC(c1ccc(F)cc1F)(c1ccc(F)cc1F)O2)N1CCC(F)(F)CC1	3	271	287	3	Activity (Mus musculus [5]): inactive; Activity (Mus musculus [6]): inactive
O=C(c1cc2c(cc1F)OC(c1ccc(F)cc1)(c1ccc(Cl)cc1Cl)O2)N1CCOCC1 (stereo unspecified)	11	10	22	4	ED50 (Mus musculus [7]): 5 mg/kg
O=C(c1cc2c(cc1F)OC(c1ccccc1F)(c1ccc(Cl)cc1Cl)O2)N1CCOCC1 (stereo unspecified)	2	21	123	4	ED50 (Mus musculus [7]): 6 mg/kg
O=C(c1cc2c(cc1F)OC(c1ccc(F)cc1F)(c1ccc(F)cc1F)O2)N1CCCCC1	2	34	122	1	–
O=C(c1cc2c(cc1F)OC(c1ccc(F)cc1)(c1ccc(F)cc1)O2)N1CCOCC1	–	–	–	18	–
Fc1ccc(C2(c3ccc(F)cc3)Oc3cc(F)c(CN4CCOCC4)cc3O2)cc1	–	–	–	> 1000	–
O=C(c1cc2c(cc1F)OC(c1ccccc1)(c1ccccc1)O2)N1CCOCC1	26	33	272	15	–
O=S(=O)(c1ccc2c(c1)OC(c1ccccc1)(c1ccccc1)O2)N1CCCCC1	–	137	549	38	Activity (Mus musculus [5]): inactive
O=C(c1cc2c(cc1F)O[C@@](c1ccc(F)cc1)(c1ccc(Cl)cc1Cl)O2)N1CCOCC1	–	–	–	35	–
O=C(c1ccc2c(c1)OC(c1ccc(F)cc1)(c1ccc(Cl)cc1Cl)O2)N1CCOCC1 (stereo unspecified)	156	19	4	30	–
O=C(c1cc2c(cc1F)OC(c1ccc(F)cc1)(c1ccc(F)cc1)O2)N1CCCCC1	72	48	81	7	–
O=C(c1cc2c(cn1)OC(c1ccccc1)(c1ccccc1)O2)N1CCCCC1	–	–	–	13	–
COc1ccc(C2(c3ccc(Cl)cc3Cl)Oc3cc(F)c(C(=O)N4CCCCC4)cc3O2)cc1 (stereo unspecified)	5	34	88	2	ED50 (Mus musculus [7]): 8 mg/kg
Cc1c(C(=O)NN2CCCCC2)nn(-c2ccc(Cl)cc2Cl)c1-c1ccc(Cl)cc1	–	–	–	–	Activity (Rattus norvegicus): Active
O=S(=O)(c1ccc2c(c1)OC(c1ccccc1)(c1ccccc1)O2)N1CC=C(c2ccc(F)cc2)CC1	–	–	–	13	Activity (Mus musculus [5]): inactive; Ki (Cannabinoid receptor 2): > 10000 nM
O=C(c1cc2c(cc1Cl)OC(c1ccccc1)(c1ccccc1)O2)N1CCOCC1	–	44	388	216	–
Cc1cc2c(cc1C(=O)N1CCOCC1)OC(c1ccccc1)(c1ccccc1)O2	–	–	–	509	–
O=S(=O)(c1cc2c(cc1F)OC(c1ccc(F)cc1)(c1ccc(Cl)cc1Cl)O2)N1CCOCC1 (stereo unspecified)	3	20	53	9	ED50 (Mus musculus [7]): 16 mg/kg
O=C(c1cc2c(cc1F)OC(c1ccc(F)cc1F)(c1ccc(F)cc1F)O2)N1CCOCC1	4	96	30	7	ED50 (Mus musculus [7]): 8 mg/kg
O=C(c1cc2c(cc1F)OC(c1ccccc1)(c1ccccc1)O2)N1CCCCC1	1.2	50	486	11	–
O=C(CC(c1ccccc1)c1ccccc1)N1CC=C(c2ccc(Cl)cc2)CC1	–	–	–	1500	–
O=C(c1cc2c(cc1F)OC(c1ccc(F)cc1F)(c1ccc(F)cc1F)O2)N1CCC(F)(F)CC1	2	17	5	6	–
O=C(c1ccc2c(c1)OC(c1ccccc1)(c1ccccc1)O2)N1CCOCC1	784	–	–	50	–
N#Cc1cc2c(cc1C(=O)N1CCOCC1)OC(c1ccccc1)(c1ccccc1)O2	–	–	–	277	–
O=C(c1ccc2c(c1)OC(c1ccccc1)(c1ccccc1)O2)N1CCCCC1	–	53	673	28	Activity (Mus musculus [5]): inactive
O=S(=O)(c1cc2c(cc1F)OC(c1ccc(F)cc1F)(c1ccc(F)cc1F)O2)N1CCOCC1	11	102	149	25	Activity (Mus musculus [5]): inactive; Activity (Mus musculus [6]): inactive
